Measured values as given in ChEMBL document CHEMBL4014347, “Targeting Mycolic Acid Transport by Indole-2-carboxamides for the Treatment of Mycobacterium abscessus Infections” (J Med Chem, 2017).
Converted amounts (≈) assume the structure as drawn. The source made the active and inactive calls. The rule behind the calls is not given here.

How the values were obtained:
[1] = tested on: Mycobacteroides abscessus; assay: Antibacterial activity against Mycobacterium abscessus CIP104536 after 3 to 5 days by two fold serial dilution method; format: functional
Outline: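 Broth microdilution per CLSI in cation-adjusted Mueller–Hinton broth; exponential-phase inoculum 5 × 10^6 CFU/mL; two-fold serial dilutions from highest concentration, solvent wells as control; 30 °C for 3−5 days; MIC read visually and confirmed by absorbance at 560 nm; triplicate on three independent occasions.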

[2] = tested on: Mycobacteroides abscessus; assay: Antibacterial activity against non CF patient derived Mycobacterium abscessus subsp. abscessus isolate CIP104536 smooth variant after 3 to 5 days by two fold serial dilution method; format: functional
Outline: (§1)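 Broth microdilution in cation-adjusted Mueller−Hinton broth per CLSI; inoculum 5 × 10^6 CFU/mL of exponential-phase bacteria; two-fold serial dilutions, solvent-only wells as control; 30 °C for 3−5 days; MIC read visually and confirmed by absorbance at 560 nm; triplicate on three independent occasions.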

[3] = tested on: Mycobacteroides abscessus; assay: Antibacterial activity against CF patient derived Mycobacterium abscessus subsp. abscessus isolate 1298 smooth variant after 3 to 5 days by two fold serial dilution method; format: functional; outline: as §1
[4] = tested on: Mycobacteroides abscessus; assay: Antibacterial activity against non CF patient derived Mycobacterium abscessus subsp. abscessus isolate 2587 smooth variant after 3 to 5 days by two fold serial dilution method; format: functional; outline: as §1
[5] = tested on: Mycobacteroides abscessus; assay: Antibacterial activity against CF patient derived Mycobacterium abscessus subsp. abscessus smooth variant after 3 to 5 days by two fold serial dilution method; format: functional; outline: as §1
[6] = tested on: Mycobacteroides abscessus; assay: Antibacterial activity against CF patient derived Mycobacterium abscessus subsp. massiliense isolate 140 smooth variant after 3 to 5 days by two fold serial dilution method; format: functional; outline: as §1
[7] = Antibacterial activity against CF patient derived Mycobacterium abscessus subsp. bolletii isolate 114 smooth variant after 3 to 5 days by two fold serial dilution method; format: functional; conditions: Mycobacteroides abscessus; outline: as §1
[8] = Antibacterial activity against Mycobacterium abscessus subsp. bolletii isolate CIP108541 smooth variant after 3 to 5 days by two fold serial dilution method; format: functional; conditions: Mycobacteroides abscessus; outline: as §1
[9] = tested on: Mycobacteroides abscessus; assay: Antibacterial activity against Mycobacterium abscessus CIP104536 smooth variant harboring pMV261 MAB_4508_A309P mutant at 0.5 to 1 ug/ml after 3 days; format: functional
Outline: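 M. abscessus overexpressing wild-type or A309P MAB_4508 from pMV261 plated on 7H10 agar with 10% OADC containing drug; plates incubated at 30 °C for 3 days before growth inspection.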

[10] = tested on: Mycobacteroides abscessus; assay: Inhibition of MmpL3 in Mycobacterium abscessus CIP104536 smooth variant assessed as reduction in trehalose dimycolate synthesis up to 6.2 ug/ml preincubated for 1 hr followed by [14C]acetic acid addition measured after 2 hrs by TLC based autoradiography analysis
Outline: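 Exponential cultures in 7H9 with OADC exposed to increasing drug concentrations for 1 h at 37 °C with agitation, then labelled with 1 μCi/mL [14C]acetate (56 mCi/mmol) for 2 h; apolar lipids (TMM, TDM) run on TLC in chloroform/methanol/water 40:8:1; MAME and arabinogalactan-bound mycolates in petroleum ether/acetone 95:5; autoradiography.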

Cytochrome P450 1A2 = target: T1, Cytochrome P450 1A2 (Homo sapiens, UniProt P05177); assay: Inhibition of CYP1A2 in human liver microsomes preincubated for 5 mins followed by NADPH addition measured after 10 mins by LC-MS/MS analysis; format: ADME
T1 sequence (P05177 whole entry): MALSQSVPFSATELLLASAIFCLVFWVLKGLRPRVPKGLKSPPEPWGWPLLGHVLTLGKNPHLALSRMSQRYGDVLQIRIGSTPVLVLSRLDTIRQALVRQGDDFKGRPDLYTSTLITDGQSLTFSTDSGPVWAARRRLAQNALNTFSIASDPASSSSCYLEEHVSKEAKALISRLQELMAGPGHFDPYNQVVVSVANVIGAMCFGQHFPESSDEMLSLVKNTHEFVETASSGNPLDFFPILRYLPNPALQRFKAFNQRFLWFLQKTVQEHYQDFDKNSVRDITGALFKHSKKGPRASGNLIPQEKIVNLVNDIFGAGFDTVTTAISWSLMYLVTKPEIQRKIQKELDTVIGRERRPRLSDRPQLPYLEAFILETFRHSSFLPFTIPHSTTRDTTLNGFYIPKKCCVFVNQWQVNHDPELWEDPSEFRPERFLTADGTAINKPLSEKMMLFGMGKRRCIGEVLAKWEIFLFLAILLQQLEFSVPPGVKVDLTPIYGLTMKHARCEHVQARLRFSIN

Cytochrome P450 3A4 = Cytochrome P450 3A4 (Homo sapiens, UniProt P08684); assay: Inhibition of CYP3A4 in human liver microsomes preincubated for 5 mins followed by NADPH addition measured after 5 mins by LC-MS/MS analysis; format: ADME
Cytochrome P450 2C8 = target: T2, Cytochrome P450 2C8 (Homo sapiens, UniProt P10632); assay: Inhibition of CYP2C8 in human liver microsomes preincubated for 5 mins followed by NADPH addition measured after 10 mins by LC-MS/MS analysis; format: ADME
T2 sequence (P10632 whole entry): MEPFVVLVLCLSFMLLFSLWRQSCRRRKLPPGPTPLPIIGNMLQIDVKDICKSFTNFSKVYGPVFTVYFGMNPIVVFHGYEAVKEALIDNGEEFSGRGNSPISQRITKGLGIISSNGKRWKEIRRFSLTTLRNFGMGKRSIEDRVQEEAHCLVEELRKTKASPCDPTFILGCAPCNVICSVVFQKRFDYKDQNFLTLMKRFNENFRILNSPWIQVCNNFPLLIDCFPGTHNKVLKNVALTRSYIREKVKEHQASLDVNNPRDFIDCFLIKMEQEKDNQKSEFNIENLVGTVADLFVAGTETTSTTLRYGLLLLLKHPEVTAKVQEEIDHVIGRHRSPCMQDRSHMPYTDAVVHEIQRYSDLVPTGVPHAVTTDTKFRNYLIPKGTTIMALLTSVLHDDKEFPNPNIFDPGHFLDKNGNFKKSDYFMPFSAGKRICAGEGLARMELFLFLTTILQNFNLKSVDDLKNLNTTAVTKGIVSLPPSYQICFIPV

Cytochrome P450 2C9 = Cytochrome P450 2C9 (Homo sapiens, UniProt P11712); assay: Inhibition of CYP2C9 in human liver microsomes preincubated for 5 mins followed by NADPH addition measured after 10 mins by LC-MS/MS analysis; format: ADME
CYP1A2 = target: T3, CYP1A2 (Homo sapiens, UniProt P05177); assay: Inhibition of CYP1A2 in human liver microsomes preincubated for 5 mins followed by NADPH addition at 10 uM measured after 10 mins by LC-MS/MS analysis relative to control; format: ADME
T3 sequence (P05177 whole entry): T1 sequence (P05177 whole entry)

Liver = assay: Intrinsic clearance in mouse liver microsomes at 0.5 uM in presence of NADPH by LC-MS/MS analysis; format: ADME, microsome
Outline: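 Compound (0.5 μM) incubated with mouse or rat liver microsomes plus NADPH regenerating system; aliquots every 3 min over 30 min analysed for parent by LC-MS/MS; monoexponential decay rate normalized to microsomal protein, expressed as mL/min/g liver.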

Salmonella typhimurium = assay: Mutagenicity in Salmonella typhimurium TA98 in presence of rat liver S9 fraction assessed as increase in revertant colonies at 0.24 to 500 ug/well after 72 hrs by Ames test relative to control; format: toxicity; conditions: salmonella enterica subsp. enterica serovar typhimurium, s9, 72 h
Outline: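 Reverse mutation at histidine locus in S. typhimurium TA98 (frameshift) and TA100 (base-pair substitution), with and without S9; 0.24−500 μg/well; 37 ± 2 °C for 72 h, triplicates; DMSO vehicle; sodium azide, 2-nitrofluorene, 2-aminoanthracene positive controls; positive if revertants rise ≥2-fold over negative control dose-dependently.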

Cytochrome P450 2C9, sequence (P11712 whole entry): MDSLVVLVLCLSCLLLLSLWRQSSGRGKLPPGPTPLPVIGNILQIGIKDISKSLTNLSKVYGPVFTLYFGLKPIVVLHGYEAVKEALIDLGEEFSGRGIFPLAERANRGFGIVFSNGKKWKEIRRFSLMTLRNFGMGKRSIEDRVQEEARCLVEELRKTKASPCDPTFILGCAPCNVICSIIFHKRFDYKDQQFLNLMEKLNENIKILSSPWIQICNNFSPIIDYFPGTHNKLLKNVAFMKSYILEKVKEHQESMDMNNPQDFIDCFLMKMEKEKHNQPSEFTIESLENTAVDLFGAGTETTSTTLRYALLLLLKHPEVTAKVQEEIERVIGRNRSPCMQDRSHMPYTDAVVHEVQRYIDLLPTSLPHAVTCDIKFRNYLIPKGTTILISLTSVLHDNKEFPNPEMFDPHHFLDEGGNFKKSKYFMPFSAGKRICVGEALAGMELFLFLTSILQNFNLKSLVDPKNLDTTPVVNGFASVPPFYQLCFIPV
Cytochrome P450 3A4, sequence (P08684 whole entry): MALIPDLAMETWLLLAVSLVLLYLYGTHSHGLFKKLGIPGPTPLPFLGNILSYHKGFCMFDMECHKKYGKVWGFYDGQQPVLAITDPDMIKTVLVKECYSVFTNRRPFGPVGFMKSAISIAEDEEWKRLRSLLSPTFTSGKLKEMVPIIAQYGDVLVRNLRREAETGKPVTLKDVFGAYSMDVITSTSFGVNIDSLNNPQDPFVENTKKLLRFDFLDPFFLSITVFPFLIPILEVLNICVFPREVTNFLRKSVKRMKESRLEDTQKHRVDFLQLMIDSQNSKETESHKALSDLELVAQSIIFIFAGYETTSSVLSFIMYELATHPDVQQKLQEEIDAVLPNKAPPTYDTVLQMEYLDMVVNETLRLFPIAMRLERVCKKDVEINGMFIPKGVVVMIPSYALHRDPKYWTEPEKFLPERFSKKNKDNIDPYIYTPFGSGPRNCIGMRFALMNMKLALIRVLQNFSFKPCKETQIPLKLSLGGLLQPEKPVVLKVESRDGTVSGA

Compound O=C(NC1CCCCCC1)c1cc2c(Cl)cc(Cl)cc2[nH]1 has an MIC [1] of 0.125 mg/L (≈ 0.384 µM), an MIC [2] of 0.125 mg/L (≈ 0.384 µM) and an MIC [3] of 0.125 mg/L (≈ 0.384 µM). It also gave an MIC [4] of 0.125 mg/L (≈ 0.384 µM), an MIC [5] of 0.125 mg/L (≈ 0.384 µM) and an MIC [6] of 0.125 mg/L (≈ 0.384 µM). For the same compound, the MIC [7] was 0.125 mg/L (≈ 0.384 µM), the MIC [8] was 0.125 mg/L (≈ 0.384 µM) and the Activity [9] was “inactive”. The inhibition [10] was “Active”, the IC50 (Cytochrome P450 1A2) was ≤ 20 µM and the IC50 (Cytochrome P450 3A4) was ≤ 20 µM. The IC50 (Cytochrome P450 2C8) was ≤ 20 µM, the IC50 (Cytochrome P450 2C9) was ≤ 20 µM and the inhibition at 10 min, 10 µM (CYP1A2) was 19%. The CLH (Liver) was 4.8 mL/min/g and the “fold change (FC)” value (Salmonella typhimurium) was < 2.
